The results in this text go back to ChEMBL document CHEMBL1833837, “Tirucallane-type triterpenoids from Dysoxylum lenticellatum” (J Nat Prod, 2011).

Data set [1] relates to HL-60. Kind of data set: Cytotoxicity against human HL60 cells by SRB assay. Format: functional, cell-based. The essentials: (§1)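 SRB assay on tumor cells. Three independent experiments, five replicate wells for each concentration. IC50 obtained by linear regression where applicable. Mitomycin served as positive control.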
Data set [2] deals with SMMC-7721. The experiment in a line: Cytotoxicity against human SMMC7721 cells by SRB assay. Format: functional, cell-based. The essentials:
as §1

The subject of data set [3] is Aorta. The experiment in a line: Vasodilatory activity in rat thoracic aorta assessed as relaxation of phenylephrine-induced precontraction at 4 to 10 ug/mL. Format: functional, tissue-based. The essentials: (§2)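 Isolated thoracic aortic rings about 3 mm long, taken after pentobarbital anesthesia (60 mg/kg ip). Rings held in Krebs solution at pH 7.4 and 37 °C, gassed with 95% O2/5% CO2, for isometric tension recording. Equilibrated 1 h at 2 g resting tension, then challenged repeatedly with 80 mM KCl. Precontracted with 10^-6 M phenylephrine. Endothelium confirmed by >80% relaxation to 10^-6 M acetylcholine.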

Data set [4] concerns Aorta. Kind of data set: Vasodilatory activity in rat thoracic aorta assessed as relaxation of phenylephrine-induced precontraction at 10 ug/mL. Format: functional. Also on record: scale not given: the % may be the effect or the level left. The essentials:
as §2

Data set [5] can be described thus: Solubility of the compound. Format: physicochemical.

Calls of active or inactive are those of the source. The rule behind the calls is not given here.

For `CC(C)C(=O)C1(O)CC([C@@H]2CC[C@]3(C)C4=CC[C@H]5C(C)(C)C(=O)CC[C@]5(C)[C@H]4CC[C@@]23C)CO1` (mixture of isomers), the outcome in data set [1], in data set [2] and in data set [3] was inactive.

Take `CC1(C)C(=O)CC[C@]2(C)[C@H]3CC[C@@]4(C)[C@H](C5COC(=O)C5)CC[C@]4(C)C3=CC[C@@H]12` (stereo partly drawn): the outcome in data set [1] and in data set [2] was inactive. The Activity in data set [4] turned out to be 43.5%.

Turning to `CC(C)C(=O)C1(O)CC([C@@H]2CC[C@]3(C)C4=CC[C@H]5C(C)(C)[C@H](O)CC[C@]5(C)[C@H]4CC[C@@]23C)CO1` (mixture of isomers), the outcome in data set [1], in data set [2] and in data set [3] was inactive.

As for `CC1(C)[C@H](O)CC[C@]2(C)[C@H]3CC[C@@]4(C)[C@H](C5COC(=O)C5)CC[C@]4(C)C3=CC[C@@H]12` (stereo partly drawn), the outcome in data set [1] and in data set [2] was inactive. In addition, in data set [4], the Activity is 37.5%.

On to `C[C@@H](CC(=O)[C@@H]1OC1(C)C)[C@@H]1CC[C@]2(C)C3=CC[C@H]4C(C)(C)C(=O)CC[C@]4(C)[C@H]3CC[C@@]12C`, for which the solubility result in data set [5] was “Insoluble”. In addition, the outcome in data set [3] was inactive.

As for `CC(C)=CC(=O)[C@@H](O)[C@H](C)[C@@H]1CC[C@]2(C)C3=CC[C@H]4C(C)(C)[C@@H](O)CC[C@]4(C)[C@H]3CC[C@@]12C`, the outcome in data set [1], in data set [2] and in data set [3] was inactive.

Take `CC1(C)[C@H](O)CC[C@]2(C)[C@H]3CC[C@@]4(C)[C@H](C5=CC(=O)NC5=O)CC[C@]4(C)C3=CC[C@@H]12` [DYSOLENTICIN J]: the outcome in data set [1] and in data set [2] was inactive. Also, in data set [4], the Activity is listed as 87.4%.

Turning to `COC(=O)[C@@H](CC(=O)[C@@H]1OC1(C)C)[C@@H]1CC[C@]2(C)C3=CC[C@H]4C(C)(C)C(=O)CC[C@]4(C)[C@H]3CC[C@@]12C`, the result in data set [1] and in data set [2] was inactive.

As for `CC(C)=CCC[C@H](C)[C@@H]1CC[C@]2(C)C3=CC[C@H]4C(C)(C)[C@@H](O)CC[C@]4(C)[C@H]3CC[C@@]12C`, the outcome in data set [1], in data set [2] and in data set [3] was inactive.

Take `C[C@@H]([C@@H]1O[C@@H]1[C@@H]1OC1(C)C)[C@@H]1CC[C@]2(C)C3=CC[C@H]4C(C)(C)C(=O)CC[C@]4(C)[C@H]3CC[C@@]12C`: the outcome in data set [1], in data set [2] and in data set [3] was inactive.

As for `CC(C)=C[C@@H]1C=C([C@@H]2CC[C@]3(C)C4=CC[C@H]5C(C)(C)C(=O)CC[C@]5(C)[C@H]4CC[C@@]23C)C(=O)O1`, the outcome in data set [1] and in data set [2] was inactive.

In the case of `CCO[C@]1([C@@H]2OC2(C)C)CC([C@@H]2CC[C@]3(C)C4=CC[C@H]5C(C)(C)[C@H](O)CC[C@]5(C)[C@H]4CC[C@@]23C)CO1` (stereo partly drawn) [DYSOLENTICIN F], in data set [5], the solubility result is on record as “Insoluble”. Further, in data set [3], the result was inactive.

On to `CC1(C)C(=O)CC[C@]2(C)[C@H]3CC[C@@]4(C)[C@H](C5=CC(O)(CO)OC5=O)CC[C@]4(C)C3=CC[C@@H]12` (mixture of isomers) [DYSOLENTICIN C], for which the solubility entry in data set [5] is “Insoluble”.

As for `CC(=O)[C@@H]1CC[C@]2(C)C3=CC[C@H]4C(C)(C)C(=O)CC[C@]4(C)[C@H]3CC[C@@]12C` [DYSOLENTICIN G], the solubility result in data set [5] is recorded as “Insoluble”.

On to `CC1(C)[C@H](O)CC[C@]2(C)[C@H]3CC[C@@]4(C)[C@H]([C@H]5COC(=O)[C@@](O)(C(C)(C)O)C5)CC[C@]4(C)C3=CC[C@@H]12`, for which the outcome in data set [1], in data set [2] and in data set [3] was inactive.

As for `CC1(C)C(=O)CC[C@]2(C)[C@H]3CC[C@@]4(C)[C@H](C5=CC(=O)NC5=O)CC[C@]4(C)C3=CC[C@@H]12` [LAXIRACEMOSIN H], the result in data set [1] and in data set [2] was inactive. Besides, the Activity in data set [4] is given as 18.3%.

As to `CC1(C)O[C@H]1C(=O)C[C@H](C(=O)O)[C@@H]1CC[C@]2(C)C3=CC[C@H]4C(C)(C)C(=O)CC[C@]4(C)[C@H]3CC[C@@]12C`, the outcome in data set [1], in data set [2] and in data set [3] was inactive.
